{
  "source": "ChEMBL document CHEMBL1137254",
  "about": "“Structurally simple, potent, Plasmodium selective farnesyltransferase inhibitors that arrest the growth of malaria parasites” (J Med Chem, 2006)",
  "key": {"[1]": {"assay": "AUC in rat at 50 mg/kg, po", "type": "ADME, organism-based", "set-up": "dose 50 mg/kg, route oral", "conditions": "plasma", "outline": "(§1)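 Oral gavage at 50 mg/kg in 90% saline, 3% ethanol, 7% Tween; inhibitor concentration in plasma followed over 5 h. Values are averages of three animals per species (mice or rats). Reported parameters are AUC, Cmax, Tmax and elimination t1/2.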"}, "[2]": {"assay": "Cmax in rat at 50 mg/kg, po", "type": "ADME, organism-based", "set-up": "dose 50 mg/kg, route oral", "conditions": "in vivo", "outline": "as §1"}, "[3]": {"assay": "Tmax in mouse at 50 mg/kg, po", "type": "ADME, organism-based", "set-up": "dose 50 mg/kg, route oral", "conditions": "in vivo", "outline": "as §1"}, "[4]": {"molecular_target": "T1, Protein farnesyltransferase (PFT) (Plasmodium falciparum) (UniProt Q5EI73+Q5EI74)", "assay": "Inhibition of Plasmodium falciparum PFT at 50 nM"}, "[5]": {"molecular_target": "T2, Protein farnesyltransferase (PFT) (Plasmodium falciparum, UniProt Q5EI73+Q5EI74)", "T2 sequence (Q5EI73 whole entry)": "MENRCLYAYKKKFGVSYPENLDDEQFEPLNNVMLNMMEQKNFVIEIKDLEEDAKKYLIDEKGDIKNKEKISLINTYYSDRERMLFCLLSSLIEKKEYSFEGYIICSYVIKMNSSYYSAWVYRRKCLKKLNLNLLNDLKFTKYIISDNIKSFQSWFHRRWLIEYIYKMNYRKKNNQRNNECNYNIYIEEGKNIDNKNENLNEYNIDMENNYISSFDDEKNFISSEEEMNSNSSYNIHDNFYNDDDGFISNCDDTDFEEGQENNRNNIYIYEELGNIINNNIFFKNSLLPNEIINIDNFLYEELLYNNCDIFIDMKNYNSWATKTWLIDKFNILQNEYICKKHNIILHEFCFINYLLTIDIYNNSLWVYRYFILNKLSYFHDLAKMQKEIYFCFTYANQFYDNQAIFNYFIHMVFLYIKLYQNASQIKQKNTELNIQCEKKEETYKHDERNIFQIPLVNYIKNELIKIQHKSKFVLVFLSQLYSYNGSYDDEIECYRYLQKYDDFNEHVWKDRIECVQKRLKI", "T2 sequence (Q5EI74 whole entry)": "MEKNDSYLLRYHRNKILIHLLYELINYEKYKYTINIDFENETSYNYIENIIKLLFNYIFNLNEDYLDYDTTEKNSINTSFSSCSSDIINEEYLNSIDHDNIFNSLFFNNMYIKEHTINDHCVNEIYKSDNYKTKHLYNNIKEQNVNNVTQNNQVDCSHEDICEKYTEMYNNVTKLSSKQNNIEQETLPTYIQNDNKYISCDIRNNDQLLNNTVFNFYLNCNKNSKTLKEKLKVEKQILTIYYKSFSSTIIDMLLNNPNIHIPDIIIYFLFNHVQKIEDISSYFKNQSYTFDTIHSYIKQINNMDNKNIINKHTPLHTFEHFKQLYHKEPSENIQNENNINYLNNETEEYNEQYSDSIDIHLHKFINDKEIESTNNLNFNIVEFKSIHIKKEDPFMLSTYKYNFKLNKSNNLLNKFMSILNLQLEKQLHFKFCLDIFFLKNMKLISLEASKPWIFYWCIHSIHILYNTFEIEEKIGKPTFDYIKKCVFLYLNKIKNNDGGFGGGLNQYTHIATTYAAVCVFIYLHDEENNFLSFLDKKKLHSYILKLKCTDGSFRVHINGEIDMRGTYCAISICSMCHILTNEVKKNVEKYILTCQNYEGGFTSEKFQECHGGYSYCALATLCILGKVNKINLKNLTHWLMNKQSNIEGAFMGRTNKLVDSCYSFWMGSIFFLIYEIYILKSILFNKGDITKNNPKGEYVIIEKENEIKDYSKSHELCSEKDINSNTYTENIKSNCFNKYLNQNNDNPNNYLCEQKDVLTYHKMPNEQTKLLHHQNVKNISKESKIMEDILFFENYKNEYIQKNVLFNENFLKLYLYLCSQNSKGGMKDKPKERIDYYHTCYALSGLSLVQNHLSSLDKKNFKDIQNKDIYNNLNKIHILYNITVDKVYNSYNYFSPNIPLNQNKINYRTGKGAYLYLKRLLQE", "assay": "Inhibition of Plasmodium falciparum PFT", "type": "protein-complex assay"}, "[6]": {"molecular_target": "T1, Protein farnesyltransferase (PFT) (Plasmodium falciparum)", "assay": "Inhibition of Plasmodium falciparum PFT at 5 nM"}},
  "note": "pIC50: −log10 of the molar value.",
  "data": [
    {"smiles": "Cc1ccccc1CN(CCN(Cc1cncn1C)c1ccc(C#N)cc1)S(=O)(=O)c1cn(C)cn1", "values": [
      {"measurement": "AUC", "setting": "[1]", "result": 1.72, "unit": "µM·h"},
      {"measurement": "Cmax", "setting": "[2]", "result": 1050, "unit": "nM"},
      {"measurement": "Tmax", "setting": "[3]", "result": 40, "unit": "min"},
      {"measurement": "inhibition", "setting": "[4]", "result": 99, "unit": "%"},
      {"measurement": "pIC50", "setting": "[5]", "result": 9.22},
      {"measurement": "inhibition", "setting": "[6]", "result": 95, "unit": "%"}
    ]}
  ]
}
